Consider eleven molecules from ChEMBL document CHEMBL3865828, “Total synthesis of 8-(6″-umbelliferyl)-apigenin and its analogs as anti-diabetic reagents” (2016).

Calls of active or inactive are those of the source. No cut-off for these calls is given here.

Common to all, as to assay type: functional
The test system of assay [1] is 3T3-L1. Description: Increase in glucose uptake in serum-starved mouse 3T3L1 adipocytes at 10 uM pretreated followed by glucose addition measured under basal condition by glucose oxidase peroxidase method. Summed up:
(§1)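 3T3-L1 adipocytes, used 8–10 days after differentiation (IBMX/dexamethasone/insulin for 48 h, then insulin for 2 days), were incubated with agents in KRH buffer. Glucose in KRH was measured at 0 h and 4 h by glucose oxidase–peroxidase kit, and the difference was taken as consumed glucose. Metformin was the positive control. Data are mean ± SEM of independent experiments.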

The subject of assay [2] is 3T3-L1. Nature of the assay: Increase in glucose uptake in serum-starved mouse 3T3L1 adipocytes at 1 mmol/L pretreated followed by glucose addition measured under basal condition by glucose oxidase peroxidase method. Summed up:
as §1

The subject of assay [3] is 3T3-L1. Description: Increase in 2-NBDG uptake in serum-starved mouse 3T3L1 adipocytes at 1 mM measured under basal condition by inverted fluorescence microscopy. Summed up:
(§2)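 Adipocytes from 3T3-L1 cells, differentiated 2 days post-confluence in DMEM with 0.5 mM IBMX, dexamethasone and insulin for 48 h, then 2 days in DMEM (10% FBS) with insulin alone. Used 8–10 days after differentiation start. After 1-h serum starvation, cells got agents in KRH for 0.5 h, then […] 2-NBDG for 1 h. They were washed 3× with KRH and imaged by inverted fluorescence microscopy. Metformin was the control.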

Assay [4] relates to 3T3-L1. Description: Increase in 2-NBDG uptake in serum-starved mouse 3T3L1 adipocytes at 10 uM measured under basal condition by inverted fluorescence microscopy. Summed up:
as §2

For `O=c1cc(-c2ccc(O)cc2)oc2cc(O)cc(O)c12`, the outcome in assay [1] was Active.

Take `O=c1c(O)c(-c2ccc(O)c(O)c2)oc2cc(O)cc(O)c12`: the outcome in assay [1] was Active.

Consider `O=c1cc(-c2ccccc2)oc2cc(O)cc(O)c12`, for which the result in assay [1] was Active.

For the molecule `CN(C)C(=N)NC(=N)N`, the result in assay [2] and in assay [3] was Active.

As to `COc1cc2oc(=O)ccc2cc1-c1c(O)cc(O)c2c(=O)c(O)c(-c3ccc(O)c(O)c3)oc12`, the result in assay [1] and in assay [4] was Active.

As to `O=c1ccc2cc(-c3c(O)cc(O)c4c(=O)cc(-c5ccccc5)oc34)c(O)cc2o1`, the result in assay [1] was Active.

Consider `COc1cc2oc(=O)ccc2cc1-c1c(O)cc(O)c2c(=O)cc(-c3ccc(O)cc3)oc12`, for which the Activity in assay [1] is on record as 57%. For the same molecule, the result in assay [4] was Active.

Turning to `O=c1ccc2cc(-c3c(O)cc(O)c4c(=O)cc(-c5ccc(O)cc5)oc34)c(O)cc2o1`, the Activity in assay [1] turned out to be 48%. Besides, the result in assay [4] was Active.

Consider `COc1cc2oc(=O)ccc2cc1-c1c(O)cc(O)c2c(=O)cc(-c3ccc(O)c(O)c3)oc12`, for which the outcome in assay [1] and in assay [4] was Active.

For the molecule `COc1cc2oc(=O)ccc2cc1-c1c(O)cc(O)c2c(=O)cc(-c3ccccc3)oc12`, the outcome in assay [1] was Active.

As for `O=c1cc(-c2ccc(O)c(O)c2)oc2cc(O)cc(O)c12`, the result in assay [1] was Active.
